Assay results collected from several papers.
Compare with care: the assays were run in different laboratories.
CDK6 with cyclin D1: Cyclin-dependent kinase 6, with cyclin D1 (CDK6, Homo sapiens, UniProt Q00534)
CDK6 with cyclin D3: Cyclin-dependent kinase 6, with cyclin D3 (CDK6, Homo sapiens, UniProt Q00534)

Structure (SMILES)	target	effect on	action	technique	tested at	measurement	result
CC(C)(C)c1nc2c(s1)c1nc(N)ncc1c1ccc(NS(=O)(=O)c3c(F)cccc3F)c(F)c12	CDK6 with cyclin D1	enzyme activity	inhibitor	radiometric	1 µM	remaining activity	113%
O=C(Nc1cnn(-c2csc(C(=O)NC3COC3)c2)c1)Nc1c(F)cccc1Cl	CDK6 with cyclin D1	enzyme activity	inhibitor		5 µM	remaining activity	105%
O=C1Nc2ccc(Cl)cc2C1=Cc1cc(Cl)c(O)c(Cl)c1	CDK6 with cyclin D3	cell-free assay			0.5 µM	remaining signal	94.1%
CN1CC(Oc2cnc(C#N)cc2-c2ccn3nc(NC(=O)C4CC4)cc3c2)C1	CDK6 with cyclin D3	enzyme activity	inhibitor		1 µM	inhibition	-8%
CC(C)c1ccc(NC(=O)c2cccs2)c(-c2nc3ccccc3[nH]c2=O)c1	CDK6 with cyclin D3	enzyme activity	inhibitor		1 µM	activity vs control	114%
O=C(Nc1cnn(-c2csc(C(=O)NC3COC3)c2)c1)Nc1ccccc1Cl	CDK6 with cyclin D1	enzyme activity	inhibitor		5 µM	remaining activity	95.4%
CNC(=O)c1cc(Oc2ccc(NC(=O)Nc3ccc(Cl)c(C(F)(F)F)c3)cc2)ccn1	CDK6 with cyclin D3	enzyme activity	inhibitor		10 µM	inhibition	-5%
O=C1NC(=O)c2cc(Nc3ccc(F)cc3)c(Nc3ccc(F)cc3)cc21	CDK6 with cyclin D3	cell-free assay			0.5 µM	remaining signal	89.9%
Cc1ccc(NC(=O)c2ccc(C)c(C(F)(F)F)c2)cc1C#Cc1nn(C2CCC(O)CC2)c2ncnc(N)c12 (centres unmarked)	CDK6 with cyclin D3	cell-free assay			10 µM	remaining signal	120%
Cn1cnc(Br)c1C1=CN(c2ncnc3[nH]cnc23)CCS1	Cyclin-dependent kinase 6 (CDK6, Homo sapiens, UniProt Q00534)	enzyme activity	inhibitor	radiometric	2 µM	inhibition	40.4%
CC(C)(C)c1nc(-c2cccc(NS(=O)(=O)c3c(F)cccc3F)c2F)c(-c2ccnc(N)n2)s1	CDK6 with cyclin D3	enzyme activity	inhibitor	radiometric	1 µM	remaining activity	74%
CCN(CC)c1ccc(C2=NNC(=O)CC2C)cc1[N+](=O)[O-] (centres unmarked)	CDK6 with cyclin D3	enzyme activity	inhibitor		10 µM	remaining activity	90%
Cc1ccc(Nc2nccc(N(C)c3ccc4c(C)n(C)nc4c3)n2)cc1S(N)(=O)=O	CDK6 with cyclin D3	enzyme activity	inhibitor		0.3 µM	inhibition	-7%
Cc1cnc(NC2CCOCC2)nc1-n1cnc(C(=O)NC(CN)c2cc(F)cc(Cl)c2)c1 (centres unmarked)	CDK6 with cyclin D3	enzyme activity	inhibitor	radiometric	1 µM	remaining activity	31%
N#CCCc1ccc2c(c1)-c1[nH]c3ccc([N+](=O)[O-])cc3c1CC(=O)N2	CDK6 with cyclin D1	cell-free assay			0.5 µM	remaining signal	6.79%
CC(C)(O)[C@H]1CC[C@H](Nc2ccc3ncc(-c4cccc(C(F)(F)F)c4)n3n2)CC1	CDK6 with cyclin D1	enzyme activity	inhibitor		1 µM	remaining activity	101%
CCN(CC)CCNC(=O)c1c(C)[nH]c(/C=C2\C(=O)Nc3ccc(F)cc32)c1C	CDK6 with cyclin D3	enzyme activity	inhibitor		10 µM	inhibition	73%
